For one data set, the target named is Carbonic anhydrase 9 (Homo sapiens, UniProt Q16790). The experiment in a line: Inhibition of carbonic anhydrase 9 (unknown origin) preincubated for 15 mins by stopped flow CO2 hydration assay.
Another data set has as its system MDA-MB-231. The experiment in a line: Cytotoxicity against human MDA-MB-231 cells after 48 hrs by MTT assay. The settings on record: MDA-MB-231, 48 h.
The test system of the next data set is DU-145. The data set can be described thus: Cytotoxicity against human DU145 cells after 48 hrs by MTT assay. The settings on record: DU-145, 48 h.
Data set [1] relates to COLO 205. The experiment in a line: Cytotoxicity against human COLO205 cells after 48 hrs by MTT assay. To be noted: COLO 205, 48 h.
Data set [2] concerns COLO 205. The experiment in a line: Induction of apoptosis in human COLO205 cells assessed as DNA fragmentation at IC50 after 48 hrs using Hoechst 33258 staining by fluorescence microscopic analysis. It counts as functional, cell-based. The method in brief: (§1)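 COLO-205 cells plated at 10⁵ cells/ml and grown to 70-80% confluency, then treated for 48 h. Fixed in 4% formaldehyde for 30 min at RT and stained with Hoechst 33258 for 15 min at RT. After three PBS washes, examined by inverted fluorescence microscopy (ex 340-380 nm, em 465 nm) against untreated control cells.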

Data set [3] concerns Mus musculus. The experiment in a line: Toxicity in Swiss albino mouse DLA-induced solid tumor model assessed as increase in body weight at 50 mg/kg, po administered on days 3rd, 5th, 7th, 10th, 12th, and 14th of tumor inoculation measured on day 30 (reference value: 13.79%). It counts as organism-based. Details: dose 50 mg/kg, route oral. The settings on record: in vivo.
Data set [4] deals with COLO 205. The data set can be described thus: Induction of apoptosis in human COLO205 cells assessed as chromatin condensation at IC50 after 48 hrs using acridine orange and ethidium bromide staining by fluorescence microscopic analysis. Format: functional, cell-based. In short, it runs like this: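 COLO-205 cells seeded at 10⁵ cells/ml, grown 24 h, then treated for 48 h. Cells collected by trypsinization, centrifuged at 129 g for 5 min, and washed with PBS. Stained with a 1:1 acridine orange/ethidium bromide mix and examined by fluorescence microscopy against control cells.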

In data set [5] the test system is Mus musculus. The experiment in a line: Antitumor activity in Swiss albino mouse DLA-induced solid tumor model assessed as reduction in tumor volume at 50 mg/kg, po administered on days 3rd, 5th, 7th, 10th, 12th, and 14th of tumor inoculation measured on day 30. Details: scale not given: the % may be the effect or the level left. It counts as functional. The method in brief: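 Male Swiss albino mice (6-8 weeks, 29 ± 2 g) received DLA cells, 1 × 10⁶/mouse, subcutaneously into the right hind limb. Dosing by mouth in 0.25% CMC suspension. A vernier caliper gave tumor diameter every third day from day 3, and V = 4/3πr₁²×r₂. Percent inhibition is against vehicle control on day 30. Six mice per group.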

The test system of data set [6] is COLO 205. The data set can be described thus: Induction of apoptosis in human COLO205 cells assessed as nuclear condensation at IC50 after 48 hrs using Hoechst 33258 staining by fluorescence microscopic analysis. Format: functional, cell-based. The method in brief: as §1

pKi: −log10 of the molar value. Converted amounts (≈) assume the structure as drawn. The source made the active and inactive calls. The rule behind the calls is not given here.

Regarding `NS(=O)(=O)c1ccc(N2C(=O)CSC2c2ccc(Cl)cc2)cc1` (stereo not given), the pKi at Carbonic anhydrase 9 is 8.33. Moreover, the half-maximal inhibitory concentration (IC50) stood at 7.16 µg/mL (≈ 19.4 µM) in the data set with MDA-MB-231, 29.3 µg/mL (≈ 79.4 µM) with DU-145 and 15.4 µg/mL (≈ 41.7 µM) in the data set on COLO 205 [1].
`NS(=O)(=O)c1ccc(N2C(=O)CSC2c2ccccc2F)cc1` (stereo not given) showed a pKi on Carbonic anhydrase 9 of 7.35. The half-maximal inhibitory concentration (IC50) was found to be 25.9 µg/mL (≈ 73.4 µM) in the data set with MDA-MB-231, 38.6 µg/mL (≈ 110 µM) with DU-145 and 34.7 µg/mL (≈ 98.4 µM) with COLO 205 [1].
The compound `NS(=O)(=O)c1ccc(N2C(=O)CSC2c2ccc(F)cc2)cc1` (stereo not given) showed a pKi at Carbonic anhydrase 9 of 7.43. For the same compound, the IC50 in the data set on MDA-MB-231 turned out to be 22.7 µg/mL (≈ 64.4 µM); with DU-145, 37.1 µg/mL (≈ 105 µM); in the data set with COLO 205 [1] it was 31.4 µg/mL (≈ 89 µM).
The corresponding values for `NS(=O)(=O)c1ccc(N2C(=O)CSC2c2cccc(F)c2)cc1` (stereo not given) are 7.27, 21.4 µg/mL (≈ 60.6 µM), 39.1 µg/mL (≈ 111 µM) and 29.8 µg/mL (≈ 84.7 µM).
As for `NS(=O)(=O)c1ccc(N2C(=O)CSC2c2cccc(Cl)c2)cc1` (stereo not given), the result in the data set with COLO 205 [2], with COLO 205 [4] and with COLO 205 [6] was Active. Also, the Activity was 4.09% with Mus musculus [3] and 64.83% with Mus musculus [5]. On Carbonic anhydrase 9, this compound showed a pKi of 8.66. The IC50 came to 5.81 µg/mL (≈ 15.8 µM) in the data set on MDA-MB-231, 23.9 µg/mL (≈ 64.9 µM) with DU-145 and 5.03 µg/mL (≈ 13.6 µM) in the data set with COLO 205 [1].
`NS(=O)(=O)c1ccc(N2C(=O)CSC2c2ccccc2Br)cc1` (stereo not given) showed a pKi at Carbonic anhydrase 9 of 8.04. Further, the figures for the IC50 with MDA-MB-231, in the data set on DU-145 and in the data set on COLO 205 [1] were 20.6 µg/mL (≈ 49.9 µM), 35 µg/mL (≈ 84.7 µM) and 27.5 µg/mL (≈ 66.5 µM), respectively.
The compound `NS(=O)(=O)c1ccc(N2C(=O)CSC2c2ccccc2Cl)cc1` (stereo not given) showed a pKi at Carbonic anhydrase 9 of 8.11. For the same compound, the IC50 in the data set on MDA-MB-231 amounted to 13.6 µg/mL (≈ 36.8 µM); in the data set with DU-145, 33.3 µg/mL (≈ 90.2 µM); in the data set on COLO 205 [1], 19.5 µg/mL (≈ 52.9 µM).
`NS(=O)(=O)c1ccc(N2C(=O)CSC2c2cccc(Br)c2)cc1` (stereo not given): the pKi at Carbonic anhydrase 9 is 7.71. Moreover, the IC50 with MDA-MB-231 turned out to be 12.4 µg/mL (≈ 30 µM); in the data set on DU-145 it was 30.1 µg/mL (≈ 72.9 µM); in the data set with COLO 205 [1] it was 16.9 µg/mL (≈ 40.9 µM).
At Carbonic anhydrase 9, `NS(=O)(=O)c1ccc(N2C(=O)CSC2c2ccc(Br)cc2)cc1` (stereo not given) had a pKi of 7.87. In addition, the half-inhibitory concentration (IC50) came to 17.5 µg/mL (≈ 42.3 µM) with MDA-MB-231, 35.1 µg/mL (≈ 84.9 µM) in the data set on DU-145 and 23.1 µg/mL (≈ 55.8 µM) in the data set on COLO 205 [1].
Take `NS(=O)(=O)c1ccc(N2C(=O)CSC2c2ccccc2)cc1` (stereo not given): the pKi on Carbonic anhydrase 9 was 7.67. For the same compound, the IC50 in the data set with MDA-MB-231 turned out to be 23.9 µg/mL (≈ 71.4 µM); in the data set with DU-145 it was 39.2 µg/mL (≈ 117 µM); with COLO 205 [1], 30.6 µg/mL (≈ 91.5 µM).

Source of the values: ChEMBL document CHEMBL2407083, “Design and synthesis of novel 4-(4-oxo-2-arylthiazolidin-3-yl)benzenesulfonamides as selective inhibitors of carbonic anhydrase IX over I and II with potential anticancer activity” (Eur J Med Chem, 2013).
